Results: ChEMBL document CHEMBL4152304, “Design, synthesis and anticancer activity of fluorocyclopentenyl-purines and - pyrimidines” (Eur J Med Chem, 2018)

What was measured:
Type in all cases: functional, cell-based
SNU-638 = test: Cytotoxicity against human SNU638 cells assessed as decrease in cell viability after 72 hrs by SRB assay; conditions: SNU-638, 72 h
Outline: (§1)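 Cells from the Korean Cell Line Bank were grown in RPMI 1640 with 10% FBS and penicillin/streptomycin/amphotericin B at 37 °C under 5% CO2. They were seeded at 5 × 10^4 cells/mL and exposed to a range of compound concentrations for 72 h. Cells were fixed in 10% TCA and stained with 0.4% SRB in 1% acetic acid. Dye was dissolved in 10 mM Tris (pH 10.0) and read at A515. Viability is relative to vehicle; IC50 by nonlinear regression.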

SK-HEP1 = test: Cytotoxicity against human SKHEP1 cells assessed as decrease in cell viability after 72 hrs by SRB assay; conditions: SK-HEP1, 72 h
Outline: (§2)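 Maintained in DMEM with 10% FBS and penicillin/streptomycin/amphotericin B at 37 °C in humidified 5% CO2; cell lines from the Korean Cell Line Bank. Plated at 5 × 10^4 cells/mL and treated with various concentrations for 72 h. Then 10% TCA fixation, 0.4% SRB staining in 1% acetic acid, solubilisation in 10 mM Tris pH 10.0 and absorbance at 515 nm. Viability is versus vehicle control; IC50 from nonlinear regression.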

PC-3 = test: Cytotoxicity against human PC3 cells assessed as decrease in cell viability after 72 hrs by SRB assay; conditions: PC-3, 72 h; outline: as §1
A549 = test: Cytotoxicity against human A549 cells assessed as decrease in cell viability after 72 hrs by SRB assay; conditions: A549, 72 h; outline: as §1
HCT-116 = test: Cytotoxicity against human HCT116 cells assessed as decrease in cell viability after 72 hrs by SRB assay; conditions: HCT-116, 72 h; outline: as §1
MDA-MB-231 = test: Cytotoxicity against human MDA-MB-231 cells assessed as decrease in cell viability after 72 hrs by SRB assay; conditions: MDA-MB-231, 72 h; outline: as §2

**Q.** Which results are given for `OCC1=C(F)[C@@H](n2cnc3c(NC4CC4)ncnc32)[C@H](O)[C@@H]1O`?
**A.** IC50 (SNU-638): > 100 µM; IC50 (SK-HEP1): > 100 µM; IC50 (PC-3): > 100 µM; IC50 (A549): > 100 µM; IC50 (HCT-116): > 100 µM; IC50 (MDA-MB-231): > 100 µM

**Q.** Which results are given for `Nc1nc(NC2CC2)c2ncn([C@@H]3C(F)=C(CO)[C@@H](O)[C@H]3O)c2n1`?
**A.** IC50 (SNU-638): > 100 µM; IC50 (SK-HEP1): > 100 µM; IC50 (PC-3): > 100 µM; IC50 (A549): > 100 µM; IC50 (HCT-116): > 100 µM; IC50 (MDA-MB-231): > 100 µM

**Q.** How did the IC50 (SNU-638) turn out when `CC(C)OC(=O)[C@H](C)N[P@](=O)(OCC1=C(F)[C@@H](n2cnc3c(N)ncnc32)[C@H](O)[C@@H]1O)Oc1ccccc1` was run?
**A.** The IC50 was 3.05 µM.

**Q.** What about the IC50 (SK-HEP1) of the same compound?
**A.** Its IC50 is 24 µM.

**Q.** And the IC50 (PC-3)?
**A.** Its IC50 is 10.5 µM.

**Q.** And the IC50 (A549)?
**A.** Its IC50 is 18.6 µM.

**Q.** And the IC50 (HCT-116)?
**A.** Its IC50 is 4.57 µM.

**Q.** What about the IC50 (MDA-MB-231) of the same compound?
**A.** The IC50 was 18.4 µM.

**Q.** What does the source list for `Nc1nc(=O)n([C@@H]2C(F)=C(CO)[C@@H](O)[C@H]2O)cc1Cl`?
**A.** IC50 (SNU-638): > 100 µM; IC50 (SK-HEP1): > 100 µM; IC50 (PC-3): > 100 µM; IC50 (A549): > 100 µM; IC50 (HCT-116): > 100 µM; IC50 (MDA-MB-231): > 100 µM

**Q.** What does the source list for `Nc1nc(=O)n([C@@H]2C(F)=C(CO)[C@@H](O)[C@H]2O)cc1I`?
**A.** IC50 (SNU-638): 83.7 µM; IC50 (SK-HEP1): > 100 µM; IC50 (PC-3): 82.9 µM; IC50 (A549): > 100 µM; IC50 (HCT-116): 99.8 µM; IC50 (MDA-MB-231): 79.8 µM

**Q.** What does the source list for `O=c1nc(O)c(Cl)cn1[C@@H]1C(F)=C(CO)[C@@H](O)[C@H]1O`?
**A.** IC50 (SNU-638): 86.8 µM; IC50 (SK-HEP1): > 100 µM; IC50 (PC-3): 61.9 µM; IC50 (A549): > 100 µM; IC50 (HCT-116): > 100 µM; IC50 (MDA-MB-231): > 100 µM

**Q.** With `CNc1ncnc2c1ncn2[C@@H]1C(F)=C(CO)[C@@H](O)[C@H]1O` as the compound, how does the IC50 (SNU-638) read?
**A.** Its IC50 is 2.28 µM.

**Q.** And the IC50 (SK-HEP1)?
**A.** Its IC50 is 2.76 µM.

**Q.** What about the IC50 (PC-3) of the same compound?
**A.** The IC50 was 15.3 µM.

**Q.** And the IC50 (A549)?
**A.** Its IC50 is 2.39 µM.

**Q.** And the IC50 (HCT-116)?
**A.** Its IC50 is 2.14 µM.

**Q.** What about the IC50 (MDA-MB-231) of the same compound?
**A.** Its IC50 is 8.05 µM.

**Q.** With `Nc1nc(=O)n([C@@H]2C(F)=C(CO)[C@@H](O)[C@H]2O)cc1Br` as the compound, how does the IC50 (SNU-638) read?
**A.** The IC50 was > 100 µM.

**Q.** What about the IC50 (SK-HEP1) of the same compound?
**A.** Its IC50 is > 100 µM.

**Q.** And the IC50 (PC-3)?
**A.** The IC50 was > 100 µM.

**Q.** And the IC50 (A549)?
**A.** The IC50 was > 100 µM.

**Q.** What about the IC50 (HCT-116) of the same compound?
**A.** Its IC50 is > 100 µM.

**Q.** And the IC50 (MDA-MB-231)?
**A.** Its IC50 is > 100 µM.

**Q.** What does the source list for `OCC1=C(F)[C@@H](n2cnc3c(O)ncnc32)[C@H](O)[C@@H]1O`?
**A.** IC50 (SNU-638): > 100 µM; IC50 (SK-HEP1): > 100 µM; IC50 (PC-3): > 100 µM; IC50 (A549): > 100 µM; IC50 (HCT-116): > 100 µM; IC50 (MDA-MB-231): > 100 µM

**Q.** For `Nc1ncnc2c1ncn2[C@@H]1C=C(CO)[C@@H](O)[C@H]1O` [NEOPLANOCIN A], which IC50 (SNU-638) is on record?
**A.** The IC50 was 0.82 µM.

**Q.** What about the IC50 (SK-HEP1) of the same compound?
**A.** The IC50 was 2.36 µM.

**Q.** What about the IC50 (PC-3) of the same compound?
**A.** The IC50 was 2.14 µM.

**Q.** What about the IC50 (A549) of the same compound?
**A.** Its IC50 is 2.16 µM.

**Q.** What about the IC50 (HCT-116) of the same compound?
**A.** Its IC50 is 1.45 µM.

**Q.** What about the IC50 (MDA-MB-231) of the same compound?
**A.** Its IC50 is 0.86 µM.

**Q.** With `Nc1ccn([C@@H]2O[C@H](CO)[C@@H](O)[C@@H]2O)c(=O)n1` [CYTARABINE] as the compound, how does the IC50 (SNU-638) read?
**A.** Its IC50 is 1.08 µM.

**Q.** What about the IC50 (SK-HEP1) of the same compound?
**A.** The IC50 was 1.8 µM.

**Q.** What about the IC50 (PC-3) of the same compound?
**A.** The IC50 was 48.4 µM.

**Q.** What about the IC50 (A549) of the same compound?
**A.** Its IC50 is 1.75 µM.

**Q.** And the IC50 (HCT-116)?
**A.** The IC50 was 4.4 µM.

**Q.** What about the IC50 (MDA-MB-231) of the same compound?
**A.** Its IC50 is 10.5 µM.

**Q.** Which IC50 (SNU-638) does the source give for `O=c1nc(O)c(Br)cn1[C@@H]1C(F)=C(CO)[C@@H](O)[C@H]1O` here?
**A.** The IC50 was 32 µM.

**Q.** What about the IC50 (SK-HEP1) of the same compound?
**A.** Its IC50 is 75 µM.

**Q.** What about the IC50 (PC-3) of the same compound?
**A.** The IC50 was 32 µM.

**Q.** What about the IC50 (A549) of the same compound?
**A.** Its IC50 is > 100 µM.

**Q.** And the IC50 (HCT-116)?
**A.** Its IC50 is 33.1 µM.

**Q.** And the IC50 (MDA-MB-231)?
**A.** The IC50 was 44 µM.

**Q.** Which IC50 (SNU-638) does the source give for `O=c1nc(O)c(F)cn1[C@@H]1C(F)=C(CO)[C@@H](O)[C@H]1O` here?
**A.** The IC50 was 27.8 µM.

**Q.** And the IC50 (SK-HEP1)?
**A.** Its IC50 is 71.6 µM.

**Q.** What about the IC50 (PC-3) of the same compound?
**A.** Its IC50 is 43.7 µM.

**Q.** What about the IC50 (A549) of the same compound?
**A.** Its IC50 is > 100 µM.

**Q.** What about the IC50 (HCT-116) of the same compound?
**A.** Its IC50 is 52.3 µM.

**Q.** And the IC50 (MDA-MB-231)?
**A.** Its IC50 is 67.7 µM.

**Q.** For `O=c1nc(O)c(I)cn1[C@@H]1C(F)=C(CO)[C@@H](O)[C@H]1O`, which IC50 (SNU-638) is on record?
**A.** The IC50 was 70.2 µM.

**Q.** And the IC50 (SK-HEP1)?
**A.** The IC50 was > 100 µM.

**Q.** And the IC50 (PC-3)?
**A.** The IC50 was 46.4 µM.

**Q.** What about the IC50 (A549) of the same compound?
**A.** Its IC50 is > 100 µM.

**Q.** And the IC50 (HCT-116)?
**A.** Its IC50 is 84.5 µM.

**Q.** And the IC50 (MDA-MB-231)?
**A.** Its IC50 is 55.1 µM.

**Q.** `Nc1nc(=O)n([C@@H]2C(F)=C(CO)[C@@H](O)[C@H]2O)cc1F` was tested. Which IC50 (SNU-638) did it give?
**A.** Its IC50 is > 100 µM.

**Q.** What about the IC50 (SK-HEP1) of the same compound?
**A.** Its IC50 is > 100 µM.

**Q.** And the IC50 (PC-3)?
**A.** Its IC50 is > 100 µM.

**Q.** And the IC50 (A549)?
**A.** The IC50 was > 100 µM.

**Q.** What about the IC50 (HCT-116) of the same compound?
**A.** Its IC50 is > 100 µM.

**Q.** What about the IC50 (MDA-MB-231) of the same compound?
**A.** Its IC50 is > 100 µM.

**Q.** For `Nc1nc(N)c2ncn([C@@H]3C(F)=C(CO)[C@@H](O)[C@H]3O)c2n1`, which IC50 (SNU-638) is on record?
**A.** The IC50 was 32.2 µM.

**Q.** And the IC50 (SK-HEP1)?
**A.** Its IC50 is > 100 µM.

**Q.** And the IC50 (PC-3)?
**A.** Its IC50 is > 100 µM.

**Q.** What about the IC50 (A549) of the same compound?
**A.** Its IC50 is 85.4 µM.

**Q.** What about the IC50 (HCT-116) of the same compound?
**A.** The IC50 was 21.9 µM.

**Q.** And the IC50 (MDA-MB-231)?
**A.** Its IC50 is 22.8 µM.

**Q.** How did the IC50 (SNU-638) turn out when `Nc1nc(O)c2ncn([C@@H]3C(F)=C(CO)[C@@H](O)[C@H]3O)c2n1` was run?
**A.** The IC50 was > 100 µM.

**Q.** What about the IC50 (SK-HEP1) of the same compound?
**A.** The IC50 was > 100 µM.

**Q.** And the IC50 (PC-3)?
**A.** The IC50 was > 100 µM.

**Q.** What about the IC50 (A549) of the same compound?
**A.** Its IC50 is > 100 µM.

**Q.** And the IC50 (HCT-116)?
**A.** The IC50 was > 100 µM.

**Q.** What about the IC50 (MDA-MB-231) of the same compound?
**A.** The IC50 was > 100 µM.
